Data: ChEMBL document CHEMBL2046374, “Synthesis and biological evaluation of vinyl ether-containing azole derivatives as inhibitors of Trichophyton rubrum” (2012)
In brackets after ≈: the same amount, converted by molar mass.

Each molecule was assayed on Trichophyton rubrum (assay: Antifungal activity against Trichophyton rubrum incubated at 35 degC for 72 hrs by NCCLS based microbroth dilution method).
Type: functional
How it was run: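 Broth microdilution in 96-well plates per NCCLS; compounds dissolved in DMSO, serially diluted in growth medium, inoculated, incubated at 35 °C, read at 72 h for T. rubrum. MIC80 taken as first well with ~80% growth reduction versus drug-free well. Fluconazole, itraconazole, voriconazole, omoconazole and amphotericin B as positive controls. Tests run three times; mean of replicates reported.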

**Q.** With `C/C(=C(/OCCOc1ccc(Cl)cc1)c1ccc(F)cc1F)n1cncn1.O=[N+]([O-])O` as the molecule, how does the MIC80 read?
**A.** 0.2 mg/L

**Q.** How did the MIC80 turn out when `C/C(=C(/OCCCOc1ccc(Cl)cc1)c1ccc(F)cc1F)n1cncn1.O=[N+]([O-])O` was run?
**A.** 0.125 mg/L

**Q.** `C/C(=C(/OCCCCOc1ccc(Cl)cc1)c1ccc(F)cc1F)n1cncn1.O=[N+]([O-])O` was tested. Which MIC80 did it give?
**A.** 0.0625 mg/L

**Q.** How did the MIC80 turn out when `C/C(=C(/OCCCCCOc1ccc(Cl)cc1)c1ccc(F)cc1F)n1cncn1.O=[N+]([O-])O` was run?
**A.** 0.25 mg/L

**Q.** `C/C(=C(/OCCCCCCOc1ccc(Cl)cc1)c1ccc(F)cc1F)n1cncn1.O=[N+]([O-])O` was tested. Which MIC80 did it give?
**A.** 2.5 mg/L

**Q.** Which MIC80 does the source give for `C/C(=C(/OCCCOc1ccc(Br)cc1)c1ccc(F)cc1F)n1cncn1.O=[N+]([O-])O` here?
**A.** 0.25 mg/L

**Q.** How did the MIC80 turn out when `C/C(=C(/OCCCOc1ccc(F)cc1)c1ccc(F)cc1F)n1cncn1.O=[N+]([O-])O` was run?
**A.** 0.1 mg/L

**Q.** Which MIC80 does the source give for `C/C(=C(/OCCCCOc1ccccc1Cl)c1ccc(F)cc1F)n1cncn1.O=[N+]([O-])O` here?
**A.** 0.1 mg/L

**Q.** How did the MIC80 turn out when `C/C(=C(/OCCCCOc1cccc(Cl)c1)c1ccc(F)cc1F)n1cncn1.O=[N+]([O-])O` was run?
**A.** 0.025 mg/L

**Q.** `C/C(=C(/OCCCCOc1ccc(Cl)cc1Cl)c1ccc(F)cc1F)n1cncn1.O=[N+]([O-])O` was tested. Which MIC80 did it give?
**A.** 2 mg/L

**Q.** With `C/C(=C(/OCCCCOc1c(Cl)cc(Cl)cc1Cl)c1ccc(F)cc1F)n1cncn1.O=[N+]([O-])O` as the molecule, how does the MIC80 read?
**A.** > 20 mg/L

**Q.** How did the MIC80 turn out when `C/C(=C(/OCCCCOc1ccc(Br)cc1)c1ccc(F)cc1F)n1cncn1.O=[N+]([O-])O` was run?
**A.** 0.05 mg/L

**Q.** With `C/C(=C(/OCCCCOc1ccc(F)cc1)c1ccc(F)cc1F)n1cncn1.O=[N+]([O-])O` as the molecule, how does the MIC80 read?
**A.** 0.025 mg/L

**Q.** How did the MIC80 turn out when `C/C(=C(/OCCCOc1ccc(C)cc1)c1ccc(F)cc1F)n1cncn1.O=[N+]([O-])O` was run?
**A.** 2.5 mg/L

**Q.** For `C/C(=C(/OCCCCOc1ccc(C)cc1)c1ccc(F)cc1F)n1cncn1.O=[N+]([O-])O`, which MIC80 is on record?
**A.** 0.2 mg/L

**Q.** For `C[C@@H]1[C@H](O)[C@@H](C)/C=C/C=C/C=C/C=C/C=C/C=C/C=C/[C@H](O[C@@H]2O[C@H](C)[C@@H](O)[C@H](N)[C@@H]2O)C[C@@H]2O[C@](O)(C[C@@H](O)C[C@@H](O)[C@H](O)CC[C@@H](O)C[C@@H](O)CC(=O)O[C@H]1C)C[C@H](O)[C@H]2C(=O)O` [AMPHOTERICIN B], which MIC80 is on record?
**A.** 2 mg/L (≈ 2.16 µM)

**Q.** With `OC(Cn1cncn1)(Cn1cncn1)c1ccc(F)cc1F` [FLUCONAZOLE] as the molecule, how does the MIC80 read?
**A.** 4 mg/L (≈ 13.1 µM)

**Q.** How did the MIC80 turn out when `CCC(C)n1ncn(-c2ccc(N3CCN(c4ccc(OCC5COC(Cn6cncn6)(c6ccc(Cl)cc6Cl)O5)cc4)CC3)cc2)c1=O` (stereo not given) [ITRACONAZOLE] was run?
**A.** 0.125 mg/L (≈ 0.177 µM)

**Q.** How did the MIC80 turn out when `C/C(=C(/OCCOc1ccc(Cl)cc1)c1ccc(Cl)cc1Cl)n1ccnc1` [OMOCONAZOLE] was run?
**A.** 0.1 mg/L (≈ 0.236 µM)

**Q.** How did the MIC80 turn out when `C[C@@H](c1ncncc1F)[C@](O)(Cn1cncn1)c1ccc(F)cc1F` [VORICONAZOLE] was run?
**A.** 0.0625 mg/L (≈ 0.179 µM)
